Sampled rows, rich in hits. Any-hit rate of the full collection: about 2.9%.
HIV Env fusion = HIV envelope-mediated fusion inhibition; actives 1.1% (n = 360,000); inhibition, % at 12.3 µM; HeLa-JRFL Env/CEM21 cell fusion, luciferase;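 active means mean replicate inhibition score of at least 50 and every replicate individually at or above 50; inconclusive means only one of the two criteria met; inactive means mean below 50 and not all replicates reaching 50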
INS-1E GSIS act = primary screen for activators of insulin secretion dependent on glucose, INS-1E cells, GLuc reporter luminescence | INS-1E GLuc reporter insulin secretion, 2-3 h | activation, % at 16.6 µM | actives 0.61% (n = 370,000);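 active means lowest replicate activation of at least 40%, so every replicate reaches that level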
CDK5 p35 inh = inhibitors of human CDK5/p35 kinase; actives 0.01% (n = 330,000); Q00535+Q15078; inhibition, % at 10 µM; Recombinant CDK5/p35, ADP-Glo luminescence, 60 min;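 active means highest replicate inhibition of at least 50% and at least 75% of replicates reaching 50%; inconclusive means only one of the two criteria met; inactive means both criteria failed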
Target sequence (Q00535 whole entry, looked up): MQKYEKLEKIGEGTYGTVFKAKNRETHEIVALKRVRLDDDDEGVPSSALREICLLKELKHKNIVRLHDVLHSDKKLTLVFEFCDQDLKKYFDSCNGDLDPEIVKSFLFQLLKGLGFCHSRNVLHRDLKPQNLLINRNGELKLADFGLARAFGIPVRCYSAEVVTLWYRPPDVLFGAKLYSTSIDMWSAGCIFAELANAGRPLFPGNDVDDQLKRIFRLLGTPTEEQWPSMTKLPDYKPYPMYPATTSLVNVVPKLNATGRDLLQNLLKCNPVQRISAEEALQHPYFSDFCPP
Target sequence (Q15078 whole entry, looked up): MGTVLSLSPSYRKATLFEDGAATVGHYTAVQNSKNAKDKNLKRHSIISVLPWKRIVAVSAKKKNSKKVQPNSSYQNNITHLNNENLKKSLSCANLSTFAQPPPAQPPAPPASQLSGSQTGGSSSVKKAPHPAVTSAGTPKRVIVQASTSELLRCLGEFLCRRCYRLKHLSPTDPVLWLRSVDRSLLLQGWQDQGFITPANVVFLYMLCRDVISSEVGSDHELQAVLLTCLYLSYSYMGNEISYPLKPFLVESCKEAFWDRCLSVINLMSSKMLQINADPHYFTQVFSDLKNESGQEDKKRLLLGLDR
Cneo AK release = Cryptococcus neoformans lysis via adenylate kinase release; C. neoformans lysis, adenylate kinase release luminescence, 4 h; normalised: neutral wells 0, clomiphene wells 100; lysis activity, % at 15 µM; actives 0.2% (n = 360,000); AID 651654;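 active means mean lysis activity across replicates of at least 80%, whatever share of replicates individually reach that level; inactive means mean lysis activity below 80%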
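Test system: log-phase Cryptococcus neoformans yeast cells. Input: 5 × 10^6 yeast cells/mL. Medium: fresh YPD growth medium. Doses: single dose. Incubation: static 4 h at 37 °C with compound, 1 h detection. Measured by: luminescent adenylate kinase detection reagent. Read-out: signal increase indicating cell lysis. Benchmarks: Clomiphene.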
PAX8 inh HTS = PAX8 transcriptional activity inhibition | RMG-I TPO-luciferase reporter, SteadyGlo, 24 h | inhibition, % at 12.6 µM | actives 1.2% (n = 360,000);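 active means mean replicate inhibition at least 60% with every replicate also reaching 60%; inconclusive means only one of the two criteria is met; inactive means mean below 60% and not all replicates reaching 60%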;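 further: luciferase light reporting Pax8 driven TPO promoter activity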
dFosB act = mouse delta FosB homodimer activation; P13346; purified delta FosB, TAMRA-CDK5 oligo fluorescence polarization; percent of positive-control signal above neutral wells; activation, % at 25 µM; actives 0.99% (n = 340,000); AID 493131;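 active means mean activation above about 17%, with every replicate also reaching it, limit read from the data, passing the limit was not always enough; inconclusive means only one of the two conditions met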
Large screens that a line does not name were inactive; [ ] = dose if it differs, or a comment.

Cc1ccc(S(=O)(=O)NCc2ccccc2)cc1C(=O)N1CCN(S(=O)(=O)c2ccccc2)CC1	none
C[C@@H]1CCCCO[C@H](CN(C)CC2CC2)[C@H](C)CN([C@@H](C)CO)C(=O)c2cc(NC(=O)Nc3ccc(C(F)(F)F)cc3)ccc2O1	none (no result: CDK5 p35 inh, dFosB act)
O=C(C[C@H]1CC[C@@H](NC(=O)Nc2cc(F)ccc2F)[C@H](CO)O1)Nc1ccc(-c2ccccc2)cc1	none (no result: CDK5 p35 inh, dFosB act)
CN(C)CC(=O)N[C@H]1CC[C@H](CCNC(=O)Nc2ccc(C(F)(F)F)cc2)O[C@H]1CO	none (no result: CDK5 p35 inh, dFosB act)
C/C(=N\NC(=O)c1ccccc1Cl)c1ccccn1	none
Cc1ccc(S(=O)(=O)Nc2cccc3c2O[C@@H](CN(C)C(=O)Nc2c(C)noc2C)[C@@H](C)CN([C@@H](C)CO)C3=O)cc1	none (no result: CDK5 p35 inh, dFosB act)
C[C@H]1CCCCO[C@H](CN(C)C(=O)Nc2ccc(F)cc2)[C@@H](C)CN([C@@H](C)CO)C(=O)c2cc(NC(=O)Nc3ccc(F)cc3)ccc2O1	HIV Env fusion 62.2[16.7 µM] (no result: CDK5 p35 inh, dFosB act)
CCOC(=O)N1CCN(C(=O)Nc2cccc3ccccc23)CC1	none (no result: Cneo AK release)
COc1ccc(S(=O)(=O)N(C)C[C@H]2Oc3ccc(NC(=O)Nc4cccc5ccccc45)cc3C(=O)N([C@H](C)CO)C[C@@H]2C)cc1	none (no result: CDK5 p35 inh, Cneo AK release, PAX8 inh HTS, dFosB act)
O=[N+]([O-])c1ccc2c(c1)oc1ccccc12	none (no result: INS-1E GSIS act)
C[C@@H]1CN([C@@H](C)CO)C(=O)c2cc(NS(C)(=O)=O)ccc2O[C@@H]1CN(C)CC1CCCCC1	none (no result: CDK5 p35 inh, dFosB act)
Cc1cc(=O)oc2cc(OCC(=O)Nc3nccs3)ccc12	none
C[C@H](CO)N1C[C@H](C)[C@@H](CN(C)C(=O)Nc2ccc(F)cc2)OCCCC[C@H](C)Oc2ccc(NS(=O)(=O)c3cccs3)cc2C1=O	none (no result: CDK5 p35 inh, dFosB act)
Cc1ccc(-c2noc(CCCC(=O)Nc3cccnc3)n2)cc1	HIV Env fusion 64 (no result: INS-1E GSIS act, Cneo AK release)
CO[C@@H]1CN(C)C(=O)c2ccc(NC(=O)Nc3cc(F)ccc3F)cc2OC[C@H](C)N(C(=O)c2cnccn2)C[C@H]1C	none (no result: CDK5 p35 inh, PAX8 inh HTS, dFosB act)
C[C@H](CO)N1C[C@H](C)[C@@H](CN(C)Cc2ccc(C(F)(F)F)cc2)Oc2ccc(NS(=O)(=O)c3ccccc3)cc2CC1=O	PAX8 inh HTS 76 (no result: HIV Env fusion, CDK5 p35 inh, dFosB act)
CCOc1cc2[nH]c(=S)n(Cc3ccc(C(=O)NCC(OC)OC)cc3)c(=O)c2cc1OCC	none (no result: INS-1E GSIS act, PAX8 inh HTS)
O=C(C1CCCO1)N1CCN(c2ccccn2)CC1 (configuration not stated)	none
CC(C)NC(=O)N(C)C[C@H]1OCCCC[C@@H](C)Oc2ccc(NC(=O)c3ccccc3)cc2C(=O)N([C@@H](C)CO)C[C@@H]1C	Cneo AK release 91.5 (no result: CDK5 p35 inh, dFosB act)
O=C(Cc1cccnc1)N1CC2(C1)[C@H](c1ccccc1)[C@@H](CO)N2C(=O)C1CCCCC1	none (no result: HIV Env fusion, CDK5 p35 inh, Cneo AK release, PAX8 inh HTS, dFosB act)
COc1ccc(CN(C)C[C@H]2Oc3ccc(NS(=O)(=O)c4ccccc4)cc3CC(=O)N([C@H](C)CO)C[C@@H]2C)cc1	none (no result: HIV Env fusion, CDK5 p35 inh, Cneo AK release, dFosB act)
O=C(Nc1nc2nc(-c3ccccc3)cc(-c3ccccc3)n2n1)c1ccco1	dFosB act 67.8 (no result: HIV Env fusion, INS-1E GSIS act, PAX8 inh HTS)
CCCCC(C(=O)NCCC(C)C)N(CCCN1CCOCC1)C(=O)c1snc(C(N)=O)c1N (configuration not stated)	INS-1E GSIS act 53.8 (no result: PAX8 inh HTS)
CCC(=NOCc1ccccc1)C(=O)NNS(=O)(=O)c1ccc(C)cc1	HIV Env fusion 57
COc1cc(/C=C/C(=O)c2ccc(NS(=O)(=O)c3ccc(C)cc3)cc2)cc(OC)c1O	PAX8 inh HTS 81.3 (no result: Cneo AK release)
CCCc1ccc(-c2cc(C(=O)NCCc3ccc(S(N)(=O)=O)cc3)c3ccccc3n2)cc1	none (no result: Cneo AK release, PAX8 inh HTS)
CN(C)CC(=O)Nc1ccc2c(c1)[C@H]1C[C@H](CC(=O)NCc3ccccn3)O[C@H](CO)[C@H]1O2	none (no result: CDK5 p35 inh, dFosB act)
CN(C)c1ccc(C(=O)OCC(=O)Nc2ccc(S(N)(=O)=O)cc2)cc1	dFosB act 82 (no result: HIV Env fusion, PAX8 inh HTS)
C[C@H](CO)N1C[C@H](C)[C@H](CN(C)Cc2ccc(C(F)(F)F)cc2)Oc2ccc(NS(=O)(=O)c3ccc(F)cc3)cc2CC1=O	PAX8 inh HTS 85 (no result: CDK5 p35 inh, dFosB act)
COc1ccc(C(C)=O)cc1CC1(C)C(=O)Nc2ccc(-c3cccc(C(F)(F)F)c3)cc21 (configuration not stated)	HIV Env fusion 79.4 (no result: CDK5 p35 inh, dFosB act)
NNC(=O)c1[nH]c2ccc(Cl)cc2c1-c1ccccc1	PAX8 inh HTS 66.4 (no result: Cneo AK release)
O=C(Nc1ccccc1)Nc1nnc(-c2cccs2)s1	INS-1E GSIS act 69
O=C(Cc1ccc(F)cc1)NC(Cc1c[nH]c2ccccc12)C(=O)O (configuration not stated)	none
COc1ccccc1CNC(=O)C[C@H]1CC[C@H]2[C@@H](COC[C@@H](O)CN2C(=O)Nc2ccccc2)O1	none (no result: HIV Env fusion, CDK5 p35 inh, dFosB act)
C[C@H](O)C#Cc1ccc([C@H]2[C@@H](CO)N3CCCCN(C(=O)c4ccc5c(c4)OCO5)C[C@@H]23)cc1	none (no result: HIV Env fusion, CDK5 p35 inh, dFosB act)
CCOc1ccc(-n2c(SCc3cc(=O)oc4cc(C)ccc34)nnc2-c2cccnc2)cc1	PAX8 inh HTS 65.3 (no result: HIV Env fusion)
Cc1ccc(S(=O)(=O)N[C@@H]2CC[C@H](CCNC(=O)c3ccccc3F)O[C@H]2CO)cc1	HIV Env fusion 66[16.7 µM] (no result: CDK5 p35 inh, dFosB act)

From PubChem BioAssay
